In ChEMBL document CHEMBL4373706, “Discovery of Inhibitors of Aurora/PLK Targets as Anticancer Agents” (J Med Chem, 2019):
Activity calls are given as the source filed them. The calls are words filed in the database; no cut-off is given here.

How the values were obtained:
[1] = tested on: HCT-116; experiment: Induction of apoptosis in human HCT116 cells assessed as increase in apoptotic index at 1 to 10 uM measured after 48 hrs by Annexin V-FITC/propidium iodide staining-based flow cytometry; assay type: functional, cell-based
[2] = tested on: HCT-116; experiment: Inhibition of colony formation in human HCT116 cells at 10 uM incubated for 48 hrs followed by supplemented with fresh medium every 3 days for 2 weeks by crystal violet staining-based assay; assay type: functional, cell-based
[3] = tested on: HCT-116; experiment: Antiproliferative activity against human HCT116 cells measured after 96 hrs by Brdu incorporation-based ELISA; assay type: functional, cell-based; settings: HCT-116, 96 h
[4] = tested on: HCT-116; experiment: Antiproliferative activity against human HCT116 cells measured after 48 hrs by MTT assay; assay type: functional, cell-based
In short: (§1)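 Cells were exposed to a range of compound concentrations for 48 h. MTT reagent was then added and absorbance read at 490 nm. Viability was normalized to vehicle control set as 100%, from n = 3 independent experiments, and IC50 was taken from the dose–response curves.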

[5] = tested on: A549; experiment: Antiproliferative activity against human A549 cells measured after 48 hrs by MTT assay; assay type: functional, cell-based; in short: as §1
[6] = tested on: MCF7; experiment: Antiproliferative activity against human MCF7 cells measured after 48 hrs by MTT assay; assay type: functional, cell-based; in short: as §1
[7] = tested on: Calu-6; experiment: Antiproliferative activity against human Calu6 cells measured after 48 hrs by MTT assay; assay type: functional, cell-based; in short: as §1
[8] = tested on: HCT-116; experiment: Antitumor activity against human HCT116 cells xenografted in BALB/c mouse assessed as survival rate at 10 mg/kg, iv administered every 3 days for 60 days relative to control; assay type: functional; settings: HCT-116, iv

Structure (SMILES) | Activity [1] | inhibition [2] | IC50 [3] [µM] | Activity [4] | Activity [5] | Activity [6] | Activity [7] | survival at 10 mg/kg [8] [%]
CC[C@@H]1C(=O)N(C)c2cnc(Nc3ccc(C(=O)NC4CCN(C)CC4)cc3OC)nc2N1C1CCCC1 | Active | inactive |  |  |  |  |  | 
COc1cc(Nc2ncc3c(n2)-c2ccc(Cl)cc2C(c2c(F)cccc2OC)=NC3)ccc1C(=O)O [ALISERTIB] | Active | inactive | 32 |  |  |  |  | 
O=C(Nc1ccc2cc(C(=O)NC3CCCCC3)ccc2c1)c1ccc(F)cc1 |  |  |  | Active | Active | Active | Active | 
O=c1[nH]cc(F)c(=O)[nH]1 [FLUOROURACIL] |  |  |  |  |  |  |  | 30
COc1ccc(C(=O)Nc2ccc3cc(C(=O)NC4CC4)ccc3c2)cc1 |  |  |  | Active | Active | Active | Active | 
